Compounds with a hit are over-represented: about 3.7% of the library has one in this group of screens.
Yeast lifespan up = compounds extending yeast replicative lifespan, primary screen, S. cerevisiae, OD615; S. cerevisiae growth with nicotinamide; deaD strain in restrictive glucose medium; inhibition of the nicotinamide effect, % at 10 µM; 0.68% of 130,000 active; AID 775, 2007;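 active = inhibition above a set limit, placed 3 SD over the median of all compounds, cut at about 26% in these data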;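 note: 0% = nicotinamide-treated wells and 100% = cells grown without nicotinamide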
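Assay system: engineered S. cerevisiae DeaD replicative-lifespan strain, galactose-grown log-phase cells; medium: restrictive CSMM-D dextrose medium; also added: nicotinamide, 1.5 mM, co-present with compound; schedule: 48 h compound exposure at 30 °C, humidified; detection: absorbance at 615 nm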
BB579 growth dn = growth inhibitors of yeast BB579 in restrictive medium, primary screen, yeast lifespan-shortening project, S. cerevisiae | OD615, 48 h | inhibition, % at 10 µM | 0.51% of 140,000 active | AID 804, 2007;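 active = inhibition above a set limit, 3 SD over the mean compound inhibition, cut at about 44% in these data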
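Test system: Saccharomyces cerevisiae DeaD strain BB579, replicative lifespan model yeast | Buffer or medium: Restrictive CSMM-D medium | Doses: One dose, 10 µM compound with 0.25% DMSO | Incubation: 48 h exposure, 30 °C | Detection: Culture absorbance at 615 nm | Control set: Amphotericin B at 10 µg/mL as positive control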
HMGR II inh = inhibitors of E. faecalis class II HMGR, primary screen, biochemical, Enterococcus faecalis. HMG-CoA reductase (Enterococcus faecalis, mvaE). purified E. faecalis HMGR, NADPH absorbance 340 nm kinetic. inhibition, % at 10 µM. 0.41% of 190,000 active;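 active = inhibition above a set limit, the median over all tested compounds plus 3 SD, cut at about 9.5% in these data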;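 note: enzyme runs in reverse so mevalonate oxidation gives rising NADPH absorbance; 0% = complete reaction with DMSO and 100% = background rate lacking mevalonate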
Insulin prom inh = inhibitors of insulin promoter-driven GFP, primary screen, imaging, TRM-6 cells, eGFP reporter, cell count | reporter expression induced with tamoxifen | inhibition, % at 2 µM | 0.9% of 130,000 active;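 active = inhibition above the mean plus 3 SD, with well images judged a real hit on visual review, cut at about 60% in these data, passing the limit was not always enough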
RAM inhibit = inhibitors of the yeast RAM network, primary screen, dse1pr::URA3 reporter, 5-FOA selection | 1.8% of 190,000 active | S. cerevisiae dse1pr::URA3 reporter, 5-FOA growth OD615, 2 d; analog-sensitive cbk1-as2 kinase mutant strain | inhibition, % at 50 µM | AID 868, 2007;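 active = inhibition above a set limit, 3 SD over mean compound inhibition, cut at about 8.4% in these data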;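 note: 0% = DMSO-only wells with no growth and 100% = 10 µM 1-NA-PP1 full growth; inhibition rescues growth on 5-FOA so higher OD means more RAM inhibition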
Starred values were filed as active, the others as inactive; . = no result shown.

SMILES	Yeast lifespan up	BB579 growth dn	HMGR II inh	Insulin prom inh	RAM inhibit
CC12CC(c3ccccc3O1)C(C(=O)N1CCOCC1)C(=O)N2 (stereo not given)	-14	-42	-1	71*	0
O=C1c2ccccc2C(=O)N1CCCCSc1nnnn1-c1ccccc1	-9	-42	1	.	9.3*
COC(=O)c1sc2ncccc2c1OCc1cccc(Cl)c1	-17	-27	1	17	9.6*
CCc1ccc(NC(=O)CSc2nc3ccccc3c(=O)n2CCCN2CCC(C)CC2)cc1	.	.	-1	20	2
CCN(CC)c1ccc(NC(=O)C2CC(=O)N(Cc3ccccc3)C2)cc1 (stereo not given)	.	.	4	38	1
CCOC(=O)c1cnc2c(-c3ccc(F)cc3)cnn2c1C(F)(F)F	.	.	2	-5	5
O=C(NCCN1C(=O)S/C(=C/c2ccccc2)C1=O)C1CCCN1C(=O)c1cccs1 (stereo not given)	-5	-33	-9	.	9.5*
O=C(COc1ccccc1)Nc1ccc([N+](=O)[O-])cc1	-8	-4	-6	-103	3
COc1ccccc1NS(=O)(=O)c1cc(NC(=O)c2ccncc2)ccc1N1CCCC1	.	.	8	-20	3
Cc1cc(C)nc(NCCO)n1	.	.	-8	7	2
O=C(O)CCC(=O)Nc1ccc(N2CCCCCC2)cc1	-2	-49	2	37	3
CCOc1ccc(N(C(=O)C2CCCO2)C2C=CS(=O)(=O)C2)cc1 (stereo not given)	.	.	-2	-52	2
CC(C)(C)c1cc(C(F)(F)F)c(C#N)c(=O)[nH]1	-10	-4	-5	24	-1
CC(C)c1ccc(CN2CC(C(=O)Nc3ccccc3)CC2=O)cc1 (stereo not given)	.	.	-1	75*	2
COc1ccc(C2=CC(=O)N(Nc3ccccc3)C2=O)cc1	.	.	-3	.	1
O=C1CCCC2=C1C(c1ccccc1)CC(=O)N2c1ccc(F)cc1F (stereo not given)	.	.	12*	-27	1
CN(C)CCN(C(=O)c1ccccc1Cl)c1nc2c(Cl)cccc2s1	7	-6	-5	.	1
O=[N+]([O-])c1cccc2ccc(/C=C/c3ccc(C(F)(F)F)cc3)nc12	-5	-29	-5	.	10*
CCn1nnc2sc3c(c2c1=O)CCC(C)C3 (stereo not given)	25	-13	1	78*	1
Cc1cc(C)c2nc(NNC(=O)c3cc(=O)c4ccccc4o3)sc2c1	.	.	-2	.	9.5*
CN1CCN(S(=O)(=O)c2cc([N+](=O)[O-])ccc2Cl)CC1	.	.	-5	.	0
CN1CCN(NC(=O)CN2C(=O)S/C(=C\c3c(Cl)cccc3Cl)C2=O)CC1	.	.	-5	.	1
Cn1c(=O)n(C)c2cc([N+](=O)[O-])c(N3CCN(C(=O)C(C)(C)C)CC3)cc21	.	.	-5	71*	-1
Cn1cc(CN2CCc3ccccc3C2)c2ccccc21	5	-14	-1	81*	0
CCOC(=O)COc1c(/C=N\O)cc(Cl)cc1OC	.	.	-1	-73	0
SMILES	Yeast lifespan up	BB579 growth dn	HMGR II inh	Insulin prom inh	RAM inhibit
O=C(Oc1cc(=O)n2ccccc2n1)c1ccccc1	43*	-17	-2	-33	-1
Cc1cccc2c(N=Nc3ccc(S(=O)(=O)Nc4ccc(Cl)cc4)cc3[N+](=O)[O-])c(O)[nH]c12	.	.	-4	47	5
N#Cc1nc(COc2ccccc2)oc1N1CCC(Cc2ccccc2)CC1	6	-62	0	27	11*
CCCc1cc(C(F)(F)F)c(C#N)c(=O)[nH]1	-2	-26	0	68*	1
CCOC(=O)c1[nH]nc(C(=O)c2ccc(Br)cc2)c1O	48*	-35	3	.	2
CCOC(=O)c1cnn(-c2nc(-c3ccccc3F)cs2)c1C(F)(F)F	-27	-12	-3	-23	0
N/C(=N\OC(=O)COc1ccc2ccccc2c1Br)c1cccnc1	.	.	-2	.	-2
c1ccc2cc3[nH]c(CN4CCOCC4)nc3cc2c1	.	-22	10*	-60	1
NS(=O)(=O)c1ccc(CCNC(=O)COC(=O)/C=C/c2ccccc2Cl)cc1	.	.	2	-9	5
Cc1cc(C)n(C(=O)c2sc3cc(F)ccc3c2Cl)n1	2	-45	1	22	3
NNC(=O)CCc1ccc(S(=O)(=O)N2CCOCC2)cc1	.	.	-7	81*	1
COc1ccc(/C=N/OCC(=O)Nn2c(C)nc3ccccc3c2=O)cc1	3	-23	0	-14	0
CCOC(=O)/C(=N\Nc1ccc(Cl)cc1)c1csc(Nc2ccccc2)n1	-17	-53	-6	.	4
Cc1c(Cl)cccc1-n1c(SCC(=O)NCc2cccs2)nnc1-c1ccncc1	-30	-10	-6	91*	-1
CC(N=Cc1cccc(O)c1O)c1ccccc1 (stereo not given)	-10	96*	-3	-70	-1
CC(=O)Cn1nnc2sc3c(c2c1=O)CCC(C(C)(C)C)C3 (stereo not given)	.	.	1	.	1
CC1(c2ccc3ccccc3c2)NC(=O)N(CC(=O)Nc2cccc(S(=O)(=O)N3CCOCC3)c2)C1=O (stereo not given)	2	-49	2	-21	5
O=C(NCC(=O)N(Cc1cccs1)C(C(=O)NC1CCCCC1)c1ccncc1)c1ccco1 (stereo not given)	.	-46	11*	-253	0
COc1ccc(N(CC(=O)NCCC2=CCCCC2)S(=O)(=O)c2ccc(C)cc2)cc1	.	.	4	.	2
C=CCN1C(=O)C(Cc2ccc(OCC)cc2)S/C1=N\N=C\c1cccs1 (stereo not given)	30*	-44	-1	39	9.3*
CC1=CC(C)(C)N(S(=O)(=O)c2ccc(F)cc2)c2ccc(C)cc21	8	-60	1	-7	6
Cc1cccc(NC(=O)c2ccccc2NC(=O)CCC(=O)O)c1	-5	-9	-3	79*	0
O=C(O)CCc1ccc(S(=O)(=O)N2CCOCC2)cc1	-3	-30	-4	30	0
O=[N+]([O-])c1ccc(CN2CCCCCC2)s1	4	54*	-2	.	-1
COC(=O)c1ccccc1NC(=O)C1CC(=O)N(c2ccc(F)cc2)C1 (stereo not given)	-18	-11	-3	71*	1
CCCCSc1nc(O)c(C2OC(=O)c3c2ccc(OC)c3OC)c(=O)n1C (stereo not given)	61*	-37	1	14	0
Cc1[nH]c2ccccc2c1N=Nc1cccc(C(=O)O)c1	-7	26	-4	52	-2
CC(=O)Nc1ccc2nc(NC(=O)COc3ccccc3C)sc2c1	.	.	-2	22	5
CC(C)CCN(C(=S)NC(=O)C1CCCCC1)c1c(N)n(Cc2ccccc2)c(=O)[nH]c1=O	.	.	-6	-75	1

Compound activity as filed in PubChem.
